Reference: publication PMC4201501 (Journal of chromatography. B, Analytical technologies in …, 2014)
Where two headings read alike, the source gives them in different places. Blank lines part the entries; values can stand above or below the compound they belong to.

Legend:
[1] = Stability of SP-141 in mouse plasma; format: in vitro ADME; conditions: for percentage of intact compound remaining after three freeze-thaw cycles: three freeze-thaw cycles (-20°C/room temperature)
[2] = Stability of stock solutions at room temperature; format: physicochemical; conditions: stock solution in acetonitrile, room temperature (25°C), at least 24 h
Outline: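 Primary stock solutions (10 mM in acetonitrile) of test compound and internal standard were held at room temperature (25°C) for 6, 12 and 24 h before analysis.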

[3] = Autosampler stability of extracted plasma samples; format: physicochemical, mouse; conditions: extracted plasma sample, 4°C, 36 h
Outline: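 Extracted mouse-plasma QC samples (1.94, 81.0, 129.6 ng/mL; IS 16.2 ng/mL) were prepared by n-hexane–dichloromethane–2-propanol (20:10:1) extraction, dried under nitrogen at 40°C, and reconstituted in ACN–water 50:50. They were injected immediately (time 0), then re-injected after 36 h at 4°C in the autosampler. Quantitation was by C18 gradient LC–positive ESI MRM, as percentage of intact compound versus time 0.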

[4] = format: in vivo, CD-1 mice; conditions: CD-1, mouse, plasma, 40 mg/kg
[5] = tested on: MDM2 protein; conditions: cited from earlier work
[6] = tested on: human breast and pancreatic cancers; conditions: cited from earlier work

percentage of intact compound remaining after three freeze-thaw cycles ([1]; 1.94 ng/mL): 96.4% ± 0.6% | percentage of intact compound remaining after three freeze-thaw cycles ([1]; 81.0 ng/mL): 96.2% ± 2.4% | percentage of intact compound remaining after three freeze-thaw cycles ([1]; 129.6 ng/mL): 99.3% ± 2.5% | compound remained intact after 24-h storage ([1]; 4°C, 24 h, all QC concentrations): more than 95.3% | stability in plasma at room temperature ([1]; 25°C, up to 24 h, prior to extraction): relatively stable | compound remaining after 24-h incubation ([1]; 37°C, 24 h, all QC concentrations): more than 83.0% | intact drug remained after storage for 4 weeks ([1]; −80°C, 4 weeks, all concentrations tested): more than 92.2% | stability of stock solution [2]: stable | percentage of intact compound in the autosampler ([3]; 1.94 ng/mL): 96.3% ± 2.7% | percentage of intact compound in the autosampler ([3]; 81.0 ng/mL): 98.5% ± 3.1% | percentage of intact compound in the autosampler ([3]; 129.6 ng/mL): 96.8% ± 0.6% | AUC(0-inf) ([4]; ip): 13200 ng·h/mL | AUC(0-t) ([4]; ip): 12600 ng·h/mL | Cmax ([4]; ip): 4420 ng/mL | Tmax ([4]; ip): 10 min | concentration at 10 min ([4]; ip): 4420 ng/mL | concentration at 24 h ([4]; ip): < 150 ng/mL | half-life ([4]; ip): 107 min | AUC(0-inf) ([4]; iv): 8540 ng·h/mL | AUC(0-t) ([4]; iv): 8340 ng·h/mL | Cmax ([4]; iv): 5530 ng/mL | concentration at 5 min ([4]; iv): 5530 ng/mL | concentration at 24 h ([4]; iv): < 20 ng/mL | half-life ([4]; iv): 58.8 min
Structure (SMILES): COc1ccc2[nH]c3c(-c4cccc5ccccc45)nccc3c2c1 [SP-141, 6-methoxy-1-(naphthalen-1-yl)-9H-pyrido[3,4-b]indole]
binding to the MDM2 protein [5]: directly binds | potency against human breast and pancreatic cancers [6]: high potency | toxicity at doses leading to tumor regression [6]: without any observable toxicity

stability of stock solution [2]: stable
Structure (SMILES): COc1ccc2c(c1)[nH]c1c(-c3ccc4ccccc4c3)nccc12 [SP-157, 7-methoxy-1-(naphthalen-2-yl)-9H-pyrido[3,4-b]indole, reference compound]
